hIAP act – human IAP activators, primary screen, biochemical, luminescence, uHTS; Intestinal-type alkaline phosphatase (Homo sapiens), P09923; activation factor at 10 µM; 330,000 tested, 0.16% active; purified human IAP, CDP-Star luminescence, 30 min; hits give high values; 1 = vehicle-only enzyme, 0 = enzyme-free background; AID 2524, 2010;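 active means activation factor of the enzyme at least 2-fold when tested at 20 µM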
Target sequence (P09923 whole entry, looked up): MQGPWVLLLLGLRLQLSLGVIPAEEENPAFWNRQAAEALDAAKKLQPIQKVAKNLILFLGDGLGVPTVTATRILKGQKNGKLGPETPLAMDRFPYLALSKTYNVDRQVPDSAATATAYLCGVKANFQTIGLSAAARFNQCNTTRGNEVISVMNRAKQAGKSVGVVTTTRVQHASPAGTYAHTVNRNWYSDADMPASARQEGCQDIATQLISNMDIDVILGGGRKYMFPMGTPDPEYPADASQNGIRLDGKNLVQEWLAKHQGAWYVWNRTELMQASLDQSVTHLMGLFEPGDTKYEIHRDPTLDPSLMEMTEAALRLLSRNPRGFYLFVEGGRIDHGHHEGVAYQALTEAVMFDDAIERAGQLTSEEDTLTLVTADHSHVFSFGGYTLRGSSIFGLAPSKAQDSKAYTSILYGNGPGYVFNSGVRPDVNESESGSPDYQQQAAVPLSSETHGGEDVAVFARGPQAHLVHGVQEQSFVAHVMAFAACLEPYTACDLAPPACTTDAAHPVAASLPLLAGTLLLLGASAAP
mIAP block – inhibitors of mouse IAP, primary screen, biochemical, luminescence, uHTS; intestinal alkaline phosphatase [Mus musculus]; purified mouse IAP, CDP-Star luminescence, 30 min; inhibition, % at 10 µM; 330,000 tested, 0.2% active;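 active means inhibition of at least 40% at 10 µM in the primary screen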;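 further: plate controls were DMSO with enzyme for no effect and no enzyme wells for full effect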
bIAP act – bovine intestinal alkaline phosphatase activators, primary screen, biochemical, bovine IAP, CDP-star luminescence; purified bovine IAP, 30 min; hits give high values; fold of DMSO-control signal, blank-subtracted; activation factor at 20 µM; 200,000 tested, 0.17% active; AID 1016, 2008;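 active means activation factor of 2 or more at 20 µM, a signal rise over negative controls twice the positive control's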
mIAP activ – activators of mouse IAP, primary screen, biochemical, luminescence, uHTS; intestinal alkaline phosphatase [Mus musculus]; muIAP, CDP-Star luminescence, 30 min; hits give high values; 1 = vehicle-only enzyme signal, 0 = enzyme-free wells; activation factor at 10 µM; 330,000 tested, 0.24% active; AID 2805, 2010;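 active means activation factor of at least 2 at 20 µM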
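Assay system: mouse IAP enzyme; Reagent: CDP-Star chemiluminescent phosphatase substrate; Compound: DMSO-dissolved test compounds; Incubation: 30 min, room temperature; Technique: luminescence from enzymatic CDP-Star hydrolysis; Controls: DMSO-only wells and no-enzyme negative control.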
hIAP inh – human IAP inhibitors, primary screen, biochemical, luminescence, uHTS | Intestinal-type alkaline phosphatase (Homo sapiens), P09923 | purified IAP, CDP-Star luminescence, 30 min | inhibition, % at 10 µM | 330,000 tested, 0.12% active;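 active means inhibition reaching a set limit with compound at 10 µM in the primary screen, cut at about 35% in these data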;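 further: plate controls were DMSO wells with enzyme for no effect and no-enzyme buffer wells for full effect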
bIAP inhibitor – bovine intestinal alkaline phosphatase inhibitors, primary screen, selectivity assay for TNAP inhibitor project, biochemical, bovine IAP, CDP-star luminescence; alkaline phosphatase, intestinal [Bos taurus]; purified bovine IAP, 30 min; inhibition, % at 20 µM; 190,000 tested, under 10 active; AID 1019, 2008;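 active means over 50% inhibition of intestinal alkaline phosphatase at 20 µM in the single-dose screen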
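System: purified bovine intestinal alkaline phosphatase (IAP) enzyme; Input: IAP diluted 1/65,000,000 in the well; Measured by: CDP-star luminescence signal; Compound dosing: 20 µM single dose; Incubation: 30 min reaction at room temperature.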
The depositor's hits bear a star; i = inactive; . = not tested or not shown. Compounds with a hit are over-represented: about 0.72% of the library has one in this group of screens.

SMILES	hIAP act	mIAP block	bIAP act	mIAP activ	hIAP inh	bIAP inhibitor
CCOC(=O)/C(C#N)=C/C=C1\C=Cc2ccccc2N1CC	0.69	44*	1	0.56	31	-2
CCC1(c2ccccc2)NC(=O)N(CC(=O)NNC(=O)c2ccc(F)cc2)C1=O (stereo not drawn)	1.1	9	.	0.91	-11	.
Cc1ccc(NC(=O)Nc2ccc(F)c(Cl)c2)cc1	1.1	-188	0.7	2.9*	-14	31
C=CCn1cnnc1SCC(=O)Nc1cccnc1Cl	1.2	-5	.	1.1	-23	.
CCOC(=O)c1ccc2c(c1)C1C=CCC1C(C(=O)O)N2 (stereo not drawn)	1	55*	0.8	0.45	-3	18
CN(C)c1ccc(N=Nc2nc3ccccc3n2C)cc1	0.83	42*	.	0.58	17	.
Cc1ccc(S(=O)(=O)N2[C@@H](c3cccc(Cl)c3)C(C(=O)O)=CC[C@H]2c2cccc(Cl)c2)cc1	0.91	42*	.	0.58	9	.
O=C(NCc1cccc2ccccc12)Nc1ccccc1	1.1	-100	0.9	2*	-13	6
S=C(NCCC(c1ccccc1)c1ccccc1)Nc1ccccc1Cl	0.94	-499	1.7	6*	6	-66
O=C1NC(=S)S/C1=C/c1ccc(N2CCOCC2)o1	0.85	53*	1	0.47	15	-2
O=C1C2CC(O)CN2C(=S)N1Cc1ccccc1 (stereo not drawn)	0.99	-4	.	1	1	.
Cc1ccc(-n2ncc(C(=O)Nc3cc(Cl)cc(Cl)c3)c2C2CCNCC2)cc1C	.	.	6.1*	.	.	i
CCOC(=O)N1CCN(C(=S)Nc2cc(OC)c(OC)cc2C(=O)OC)CC1	1	-1	1.1	1	0	-6
O=C(Cc1ccc([N+](=O)[O-])cc1)N/N=C/c1cccs1	0.95	6	.	0.94	5	.
Cc1noc(C)c1CSCC(=O)Nc1cccc(C(F)(F)F)c1	1	-11	.	1.1	0	.
N#Cc1cccc(NC(=O)CSc2sc3c(O)cc(=O)[nH]c3c2C#N)c1	1.1	16	.	0.84	-6	.
CC(C)NC(=O)Nc1ccc2c(c1)C(=O)N([C@H](C)CO)C[C@H](C)[C@@H](CN(C)C(=O)Nc1ccc(C(F)(F)F)cc1)O2	1.1	-132	.	2.3*	-10	.
Nc1[nH]nc2nc(NCc3ccccc3)c3c(c12)CCN(Cc1ccccc1)C3	1	-16	4.7*	1.2	-1	-370
Cc1ccc(/C=N/Nc2ncnc3nc[nH]c23)cc1	2.2*	12	.	0.88	-117	.
CCCCCOc1ccc(C(C)(O)C(CN2CCOCC2)c2ccccc2)cc1 (stereo not drawn)	1.2	-2	.	1	-20	.
O=C(NCc1ccco1)c1nc2c(nnn2Cc2cccc(Cl)c2)c(=O)[nH]1	1.2	-9	1	1.1	-24	-3
CCOc1ccc(CCNC(=O)COC(=O)COc2ccc(C#N)cc2)cc1OCC	1	-3	.	1	-5	.
CC(=O)NCCc1c[nH]c2ccc(O)cc12	1.2	-11	.	1.1	-17	.
CCOC(=O)c1ccc(NS(=O)(=O)c2cn(C)cn2)cc1	1.1	-8	.	1.1	-7	.
CCC(C)(C)NC(=O)C(c1cccs1)N(C(=O)c1ccn[nH]1)c1cccc(OC)c1 (stereo not drawn)	0.94	-4	2.1*	1	6	-106
SMILES	hIAP act	mIAP block	bIAP act	mIAP activ	hIAP inh	bIAP inhibitor
CCOc1ccc2nc(NCCNC(=O)Nc3cccc(C)c3)c(C#N)cc2c1	0.88	-115	1.8	2.2*	12	-79
COc1cc(NC(=O)CSCc2cnn(-c3ccccc3)c2-n2cccc2)cc(OC)c1	1.2	-25	4.1*	1.3	-18	-305
O=C(/C=C/c1ccc(O)c(O)c1)c1ccccc1O	0.3	32	.	0.68	70*	.
COC(=O)c1cc(C(=O)OCC(=O)N2CCCCC2)cc([N+](=O)[O-])c1	1	3	.	0.97	-2	.
N#C/C(=C\c1ccccc1)C(=O)NNS(=O)(=O)c1ccc(Br)cc1	0.99	26	.	0.74	1	.
CCOCCCNC(=S)N1C2CCC1CC(NC(=O)Nc1ccc(C(=O)OCC)cc1)C2 (stereo not drawn)	1.4	-120	1.4	2.2*	-38	-38
CCCOC(=O)c1ccc(NC(=O)Oc2ccccc2)cc1	0.85	-4	2.6*	1	15	-157
Cc1cccc(C)c1NC(=O)CN(C)C(=O)c1cccc(NS(=O)(=O)c2ccccc2)c1	1	4	.	0.96	-2	.
COc1ccc(N2CSC3=C(C#N)C(c4cccs4)CC(=O)N3C2)cc1 (stereo not drawn)	0.76	44*	1.1	0.56	24	-10
COc1cc(C(=O)Nc2nc3ccccc3[nH]2)ccc1OC(F)F	1.2	0	.	1	-20	.
CC1(C)CCC/C(=C\c2ccccc2)C1=O	1	0	.	1	0	.
CN(CC(=O)Nc1ccccc1Br)C(=O)C(Cc1ccccc1)NC(=O)c1ccccc1 (stereo not drawn)	1.5	7	.	0.93	-46	.
O=C(/C=C/c1ccccc1[N+](=O)[O-])NCCCN1CCCC1=O	0.96	6	.	0.94	4	.
Cc1cccc(OCCCCCn2ccnc2)c1C	1	-6	3*	1.1	0	-202
O=C(Nc1cc(Cl)cc(Cl)c1)C(c1ccccc1)N1CCCCC1 (stereo not drawn)	1.1	-198	1	3*	-12	5
O=C(NCc1ccc2c(c1)OCO2)C1CCN(Cc2cnn(-c3ccccc3)c2-n2cccc2)CC1	1.4	-21	2.1*	1.2	-35	-114
Cc1ccc(NC2=NC(C(=O)Nc3ccc(C)c(C)c3)CC(=O)N2)cc1 (stereo not drawn)	1.1	7	2*	0.93	-10	-96
CC(C)CNC(=S)Nc1ccc(Oc2ccccc2)cc1	0.93	-116	0.9	2.2*	7	5
CC(C(=O)Nc1ccccc1C#N)N1C(=O)NC2(CCCCCC2)C1=O (stereo not drawn)	0.86	-1	.	1	14	.
COc1ccc(-c2nn(-c3ccccc3C)cc2CNCCc2cnc[nH]2)cc1F	1.5	-3	2.3*	1	-50	-129
C[C@@H]1NC(=O)c2cc([N+](=O)[O-])cc(I)c2OCC[C@@H](C(=O)NC(CC(=O)O)C(N)=O)NC(=O)[C@H](CC(N)=O)NC1=O (stereo partly drawn)	0.99	45*	1.2	0.55	1	-22
CN(CC(=O)Nc1cccc(F)c1)C(=O)/C=C/c1cn(Cc2ccccc2)nc1-c1cccnc1	0.94	4	.	0.96	6	.
